Measured values collected from several papers.
Protocols differ between the studies behind these lines.
Matrix: plasma

Structure (SMILES) | host | route | dose | setting | endpoint | result
Cn1cc(Nc2nc(N)nc(-c3cccc(-n4ccc5cc(C6CC6)cc(F)c5c4=O)c3CO)n2)cn1 | human | oral | 900 mg | single dose, fasted, suspension | AUC(0-t) | 64100 ng·h/mL
Cl.[2H]C([2H])([2H])CC(=O)c1cnc(NC(=O)C2CC2)cc1Nc1cccc(-c2ncn(C([2H])([2H])[2H])n2)c1OC | human | oral | 20 mg | multiple doses, once daily, steady state | AUC | 1100 ng·h/mL
COc1ccc([C@@H](O)c2cc(-c3ncnc4cc(N5CCOCC5)ccc34)c(F)cc2Cl)nn1 | human | oral | 200 mg | single dose, patients | AUC(0-t) | 6790 ng·h/mL
CC(=O)N[C@H]1CC[C@H](NC(=O)CN2CCN(c3nncc(-c4ccc(C)cc4)n3)CC2)CC1 | female human | oral | 100 mg | single dose, fasted, healthy volunteers | AUC(0-inf) | 6500 ng·h/mL
CC(C)n1c(Nc2cccnc2)nc2cnc(Nc3ccc(N4CCN(C)CC4)cc3)nc21 | male human | oral | 150 mg | – | AUC(0-inf) | 1390 ng·h/mL
CC[C@H](C)CCCCC(=O)N[C@@H](CCN)C(=O)N[C@H](C(=O)N[C@@H](CCN)C(=O)N[C@H]1CCNC(=O)[C@H]([C@@H](C)O)NC(=O)[C@H](CCN)NC(=O)[C@H](CCN)NC(=O)[C@H](CC(C)C)NC(=O)[C@@H](Cc2ccccc2)NC(=O)[C@H](CCN)NC1=O)[C@@H](C)O | human | intravenous | 0.75 mg/kg | single dose, infusion | AUC(0-inf) | 20500 ng·h/mL
Cc1ccc(C(=O)Nc2ccc(CN3CCN(C)CC3)c(C(F)(F)F)c2)cc1C#Cc1cnc2[nH]ncc2c1 | human | oral | 20 mg | single dose, healthy volunteers | AUC(0-t) | 105 ng·h/mL
CN1CC[C@@H](c2c(O)cc(O)c3c(=O)cc(-c4ccc(C(F)(F)F)cc4Cl)oc23)[C@@H]1CO | human | oral | 50 mg | patients | AUC(0-t) | 1430 ng·h/mL
NC(=S)NN=Cc1ncccc1N | human | oral | 150 mg | – | AUC(0-t) | 990 ng·h/mL
CNC(=O)n1ccc2cc(Oc3ccnc(NC(=O)c4ccc(C5CCN(CCO)CC5)cc4)c3)c(OCCOC)cc21 | human | oral | 35 mg | single dose, healthy volunteers | AUC(0-inf) | 93.4 ng·h/mL
NS(=O)(=O)OC[C@@H]1C[C@@H](n2ccc3c(N[C@H]4CCc5ccccc54)ncnc32)C[C@@H]1O | human | intravenous | 15 mg/m² | patients | AUC(0-t) | 780 ng·h/mL
C[C@H](O)C(=O)C1=Nc2c(nc(N)[nH]c2=O)NC1 | human | oral | 20 mg/kg | single dose, healthy volunteers | AUC(0-t) | 5.29 ng·h/mL
